A selection: hits, their analogues and other compounds. The true share with any hit is near 3.2%.
MEKK3 PB1 HTS: modulators of MEKK3-MEK5 PB1 binding, primary screen, biochemical, wildtype MEKK3, multiplex bead flow cytometry, Alexa488-MEK5. Mitogen-activated protein kinase kinase kinase 3 (Homo sapiens), Q99759. 1.4% of 290,000 active. AID 1529, 2009. binding response (% of control), % at 10 µM. bead-based flow cytometry, Alexa488-MEK5 binding to MEKK3; actives lie on both sides; 0 = blocked by unlabeled MEK5, 100 = vehicle;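 active = binding response more than 3 SD above or below the average of its plate-row segment, actives on both sides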;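 note: Alexa488 bead fluorescence after subtracting the streptavidin-only scavenger bead signal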
UBC13 polyUb: UBC13 polyubiquitin chain formation inhibitors, primary screen, biochemical, TR-FRET, uHTS. inhibition, % at 20 µM. Ubiquitin-conjugating enzyme E2 N (Homo sapiens), P61088. AID 485273, 2010. 0.47% of 330,000 active; in the data active = inhibition above about 45%, passing the limit was not always enough
Target sequence (P61088 whole entry, looked up): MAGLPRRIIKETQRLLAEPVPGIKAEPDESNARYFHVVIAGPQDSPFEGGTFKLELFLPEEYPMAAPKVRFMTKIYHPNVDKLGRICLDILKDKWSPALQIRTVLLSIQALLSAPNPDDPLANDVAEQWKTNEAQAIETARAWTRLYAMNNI
MEKK2 WT-MEK5: modulators of MEK5 binding to wildtype MEKK2, primary screen, biochemical, multiplex bead flow cytometry, Alexa488-MEK5. Mitogen-activated protein kinase kinase kinase 2 (Homo sapiens), Q9Y2U5. Alexa488-MEK5 binding to MEKK2 WT; actives lie on both sides. binding response (% of control), % at 10 µM. 1.1% of 290,000 active; in the data active = binding response below about 67% or above about 130%
DSG3 Ab inh: inhibitors of pemphigus antibody binding to DSG3, primary screen, biochemical, bead-based, flow cytometry, scFv-GFP; DSG3-coupled beads, scFv-anti-DSG3-GFP binding; active compounds read low; 0.48% of 310,000 active; binding (percent of control), % at 10 µM; AID 588358, 2011;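 active = binding more than 3 SD below its plate's average and above zero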;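 note: hits lower antibody fragment binding to DSG3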
Apaf-1 inh: inhibitors of human Apaf-1 apoptosome, primary screen, biochemical, DEVD-Rh110 fluorescence, uHTS. Apoptotic protease-activating factor 1 (Homo sapiens), O14727. reconstituted apoptosome caspase-3 activity. inhibition, % at 20 µM. 0.71% of 330,000 active. AID 489030, 2010; active = inhibition of at least 40% at 20 µM;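 note: plate controls were DMSO wells for no effect and DEVD-CHO caspase inhibitor wells for full effect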
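Material: cell-free apoptosome with Apaf-1, procaspase-3 and caspase-9; Buffer or medium: Hepes pH 7.5 with detergent and BSA; Reagent: cytochrome c trigger plus (Z-DEVD)2-Rh110 caspase-3 substrate; Times: compound with Apaf-1, dATP, procaspase-3 30 min, then 50 min reaction, room temperature; Technique: Rh110 fluorescence intensity.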
MEKK2mut PB1 HTS: MEK5 binding signal on mutant MEKK2 PB1, primary screen, biochemical, multiplex bead flow cytometry, Alexa488-MEK5. Alexa488-MEK5 binding to MEKK2 mutant. percent response, % at 10 µM. 0.35% of 290,000 active; in the data active = percent response above about 24%, passing the limit was not always enough
Apaf-1 inh conf2: Apaf-1 inhibitors, single-dose retest, confirmation, biochemical, fluorescence, DEVD-Rh110, 20 µM. inhibition, % at 20 µM. 25% of 1,800 active. reconstituted apoptosome, caspase-3 DEVD-Rh110 fluorescence. shares compounds with Apaf-1 inh. AID 504614, 2011;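 active = mean inhibition of at least 40% at 20 µM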;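 note: plate controls were DMSO wells for no effect and DEVD-CHO caspase inhibitor control wells for full effect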
Rh110 quench: Rh110 fluorescence interference by putative Apaf-1 inhibitors, confirmation, artefact control for Apaf-1 inhibitor project, biochemical, 20 µM; activation (fluorescence interference), % at 20 µM; shares compounds with Apaf-1 inh; quenched caspase reaction; 1,800 tested, under 10 active;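 active = signal rise of 40% or more at 20 µM, treated as a fluorescence artifact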
Apaf1 inh interf: fluorescence interference of Apaf-1 inhibitor hits, dose response, artefact control for Apaf-1 inhibitor project; 460 tested, under 10 active; shares compounds with Apaf-1 inh; fluorescence interference counterscreen, Apaf-1 assay format; AID 588538, 2011; IC50, µM; call rule not given here
* hit, by the source's call; nt = no result given.

SMILES	MEKK3 PB1 HTS	UBC13 polyUb	MEKK2 WT-MEK5	DSG3 Ab inh	Apaf-1 inh	MEKK2mut PB1 HTS	Apaf-1 inh conf2	Rh110 quench	others
CCCCNc1cc(NC(C)=O)cc2cc(OC)c(OC)cc12	97	-42	98	112	62*	3	83*	-1	Apaf1 inh interf=>100
Cc1cc(C(=O)OCC(=O)Nc2ccccc2Br)c(C)o1	nt	-5	nt	98	7	nt	nt	nt
CCN(CC)S(=O)(=O)c1cccc(NC(=O)C2SC(=Nc3ccc(C)cc3C)C(C(=O)NCC3CCCO3)=C2N)c1 (stereo unspecified)	95	-5	100	97	45*	-5	15	-1
COc1ccc(Cn2c(N)c(S(=O)(=O)c3cccs3)c3nc4ccccc4nc32)cc1	109	8	113	88	-8	3	nt	nt
Cc1ccc(S(=O)(=O)N2CCN(CC(=O)N/N=C\c3ccncc3)CC2)cc1	103	3	103	100	-7	1	nt	nt
O=C1NCC(c2ccccc2)C1C(=O)N/N=C\c1ccc(-c2cccc(Cl)c2Cl)o1 (stereo unspecified)	100	2	96	104	40*	-1	20	7
C=CCNc1nc(Cl)nc(Nc2cc(Cl)ccc2OC)n1	107	-2	106	80	-5	4	nt	nt
CCN(CC)CCCNC1=C(Cl)C(=O)c2ccccc2C1=O	99	-334	105	100	50*	2	65*	4	Apaf1 inh interf=>100
O=C(COC(=O)c1n[nH]c(=O)c2ccccc12)NC1CCCCC1	nt	6	nt	97	-15	nt	nt	nt
CCC(=O)N(C1=C(NC)C(=O)c2ccccc2C1=O)C(C)C	105	-83	97	86	69*	-4	49*	-1	Apaf1 inh interf=>100
O=C1CCNc2ccc(-c3ccccc3)cc21	92	-2	95	100	26	-1	nt	nt
O=C(NCCOc1nc(N2CCCCC2)nc(N2CCCCC2)n1)Nc1ccccc1	106	-9	106	94	41*	5	15	11
COc1ccc(OC2CCN(S(=O)(=O)c3ccc(C(C)=O)cc3)CC2)cc1	103	-2	103	97	18	10	nt	nt
O=C(COC(=O)c1cc(Cl)ccc1Cl)NCCN1C(=O)CSC1=O	111	-3	112	102	43*	0	10	-3
CC(C)(C)c1ccc(C(=O)NNc2cc(N3CCCCC3)nc(N3CCCCC3)n2)cc1	102	-16	95	nt	73*	0	44*	0	Apaf1 inh interf=>100
COc1ccccc1N1C(C)=CC(=C(C#N)c2nc3ccccc3s2)C=C1C	97	-14	85	98	56*	-2	23	1
CCn1c(=O)c2cc(C(=O)NCCC(C)C)sc2c2ccccc21	102	14	101	99	17	0	nt	nt
CC1=NN(c2cccc(F)c2)C(=O)/C1=C/c1ccc(N(C)C)cc1	99	-102	99	118	7	1	nt	nt
COc1ccc(NS(=O)(=O)N2CCCCC2)cc1	nt	nt	nt	95	nt	nt	nt	nt
O=C(CCCCCn1c(=S)[nH]c2ccc(N3CCOCC3)cc2c1=O)NC1CCN(Cc2ccccc2)CC1	98	41	112	119	-5	2	nt	nt
